# Reference: ChEMBL document CHEMBL1255304, “In vitro phenotypic susceptibility of human immunodeficiency virus type 2 clinical isolates to protease inhibitors” (Antimicrob Agents Chemother, 2008)
# Assays:
# [1] = test system: Human immunodeficiency virus 2; test: Antiviral activity against HIV 2 subtype B clinical isolate expressing 14Y-19P-61N-64V-71I-90M-95I protease gene sequence from HIV2 infected patient plasma and PBMC obtained at T2 during compound treatment measured after 3 months; type: functional, organism-based; details: Human immunodeficiency virus 2, subtype B\r\n
# Summary of the method: (§1)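 Virus isolated by PBMC coculture from patient samples taken before (T0) or during (T1, T2) protease inhibitor exposure, with protease genes sequenced from plasma and PBMC isolates. Susceptibility was tested in the ANRS PBMC assay, and the 50% inhibitory concentration (IC50) was reported.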
# [2] = test system: Human immunodeficiency virus 2; test: Antiviral activity against HIV 2 subtype A clinical isolate expressing 5L/F-14Y/H-17G/D-43T-54I/M-62V/A-70R/K-71I protease gene sequence from HIV2 infected patient plasma and PBMC obtained at T1 during compound treatment measured after 13 months; type: functional, organism-based; details: Human immunodeficiency virus 2, subtype A; summary of the method: as §1
# [3] = test system: Human immunodeficiency virus 2; test: Antiviral activity against HIV 2 subtype A clinical isolate expressing 10I-40D-43I-70K-82F-84V-85L-89V-90M-91T/L-98N/K protease gene sequence from HIV2 infected patient plasma and PBMC obtained at T1 during compound treatment measured after 13 months; type: functional, organism-based; details: Human immunodeficiency virus 2, subtype A; summary of the method: as §1
# [4] = test system: Human immunodeficiency virus 2; test: Antiviral activity against HIV 2 subtype B clinical isolate expressing 12T-14Y-19P-40N-41D-61N-62I-96S-99L protease gene sequence from HIV2 infected patient plasma and PBMC obtained before compound treatment measured after 13 months; type: functional, organism-based; details: Human immunodeficiency virus 2, subtype B\r\n; summary of the method: as §1
# [5] = test system: Human immunodeficiency virus 2; test: Antiviral activity against HIV 2 subtype A clinical isolate expressing 10I-17D-40D-43I-45K/R-46V-54M-64I/V-69K/R-71V/I-90M protease gene sequence from HIV2 infected patient plasma and PBMC obtained at T1 during compound treatment measured after 13 months; type: functional, organism-based; details: Human immunodeficiency virus 2, subtype A; summary of the method: as §1
# [6] = test system: Human immunodeficiency virus 2; test: Antiviral activity against HIV 2 subtype A clinical isolate expressing 14H-40D-70K-72R/K-91T/S protease gene sequence from HIV2 infected patient plasma and PBMC obtained before compound treatment measured after 13 months; type: functional, organism-based; details: Human immunodeficiency virus 2, subtype A; summary of the method: as §1
# [7] = test system: Human immunodeficiency virus 2; test: Antiviral activity against HIV 2 subtype B clinical isolate expressing 12Q-14R-17G/D-19P-61N-62I-92A protease gene sequence from HIV2 infected patient plasma and PBMC obtained before compound treatment measured after 13 months; type: functional, organism-based; details: Human immunodeficiency virus 2, subtype B\r\n; summary of the method: as §1
# [8] = test system: Human immunodeficiency virus 2; test: Antiviral activity against HIV 2 subtype A clinical isolate expressing 54M-65E-71I-74N-90M protease gene sequence from HIV2 infected patient plasma and PBMC obtained at T1 during compound treatment measured after 13 months; type: functional, organism-based; details: Human immunodeficiency virus 2, subtype A; summary of the method: as §1
# [9] = test system: Human immunodeficiency virus 2; test: Antiviral activity against HIV 2 subtype H expressing 10I-34E-40P-41Y-60H-63N-70T-73G-82F-89L-92E protease gene sequence from HIV2 infected patient plasma and PBMC obtained at T1 during compound treatment measured after 13 months; type: functional, organism-based; details: Human immunodeficiency virus 2, subtype H; summary of the method: as §1
# [10] = test system: Human immunodeficiency virus 2; test: Antiviral activity against HIV 2 subtype A clinical isolate expressing 10I-17D-40D-43I-46V-66V/A-70R/K protease gene sequence from HIV2 infected patient plasma and PBMC obtained before compound treatment measured after 13 months; type: functional, organism-based; details: Human immunodeficiency virus 2, subtype A; summary of the method: as §1
# [11] = test system: Human immunodeficiency virus 2; test: Antiviral activity against HIV 2 subtype B clinical isolate expressing 14Y-61N-99L protease gene sequence from HIV2 infected patient plasma and PBMC obtained before compound treatment measured after 13 months; type: functional, organism-based; details: Human immunodeficiency virus 2, subtype B\r\n; summary of the method: as §1
# [12] = test system: Human immunodeficiency virus 2; test: Antiviral activity against HIV 2 subtype A clinical isolate expressing 10V/I-40D-43I-56V-70K-82F-84V-89V-90M protease gene sequence from HIV2 infected patient plasma and PBMC obtained at T2 during compound treatment measured after 3 months; type: functional, organism-based; details: Human immunodeficiency virus 2, subtype A; summary of the method: as §1
# [13] = Antiviral activity against Human immunodeficiency virus type 1 (BRU ISOLATE) after […]; type: functional; details: Human immunodeficiency virus 1
# [14] = test system: Human immunodeficiency virus 2; test: Antiviral activity against HIV 2 subtype A clinical isolate expressing 14H-17D-43T-68N/D protease gene sequence from HIV2 infected patient plasma and PBMC obtained before compound treatment measured after 13 months; type: functional, organism-based; details: Human immunodeficiency virus 2, subtype A; summary of the method: as §1
# [15] = test system: Human immunodeficiency virus 2; test: Antiviral activity against HIV 2 subtype H expressing 10I-40P-41Y-60H-63N-70T-73G-89L-92E protease gene sequence from HIV2 infected patient plasma and PBMC obtained before compound treatment measured after 13 months; type: functional, organism-based; details: Human immunodeficiency virus 2, subtype H; summary of the method: as §1
# [16] = test system: Human immunodeficiency virus 2; test: Antiviral activity against Human immunodeficiency virus type 2 (ISOLATE ROD) after 13 months; type: functional, organism-based; details: Human immunodeficiency virus 2, ISOLATE ROD
# Summary of the method: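 Reference strain ROD was tested in the ANRS PBMC assay alongside the clinical isolates, and the 50% inhibitory concentration (IC50) was reported.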
# [17] = test system: Human immunodeficiency virus 2; test: Antiviral activity against HIV 2 subtype A clinical isolate expressing 14H-60K/N-65E protease gene sequence from HIV2 infected patient plasma and PBMC obtained before compound treatment measured after 13 months; type: functional, organism-based; details: Human immunodeficiency virus 2, subtype A; summary of the method: as §1
# [18] = test system: Human immunodeficiency virus 2; test: Antiviral activity against HIV 2 subtype B clinical isolate expressing 14Y-19P-33I-61N-71I-75M-84V-90M protease gene sequence from HIV2 infected patient plasma and PBMC obtained at T1 during compound treatment measured after 13 months; type: functional, organism-based; details: Human immunodeficiency virus 2, subtype B\r\n; summary of the method: as §1
Structure (SMILES),IC50 [1],IC90 [1],IC50 [2],IC50 [3],IC90 [3],IC50 [4],IC90 [4],IC50 [5],IC90 [5],IC50 [6],IC90 [6],IC50 [7],IC90 [7],IC50 [8],IC90 [8],IC50 [9],IC90 [9],IC50 [10],IC90 [10],IC50 [11],other results
CC(C)(C)NC(=O)[C@@H]1CN(Cc2cccnc2)CCN1C[C@@H](O)C[C@@H](Cc1ccccc1)C(=O)N[C@H]1c2ccccc2C[C@H]1O [INDINAVIR],12000 nM,95000 nM,18000 nM,6400 nM,51000 nM,4 nM,20 nM,200 nM,3100 nM,20 nM,400 nM,400 nM,2600 nM,10000 nM,82000 nM,12000 nM,99000 nM,4 nM,100 nM,100 nM,IC90 [11]: 600 nM; IC50 [12]: 11000 nM; IC90 [12]: 90000 nM; IC50 [13]: 5 nM; IC90 [13]: 40 nM; IC50 [14]: < 10 nM; IC90 [14]: < 10 nM; IC50 [15]: 20 nM; IC90 [15]: 500 nM; IC50 [16]: 30 nM; IC90 [16]: 300 nM; IC50 [17]: 30 nM; IC90 [17]: 400 nM; IC50 [18]: 3800 nM; IC90 [18]: 30000 nM
COC(=O)N[C@H](C(=O)N[C@@H](Cc1ccccc1)[C@@H](O)CN(Cc1ccc(-c2ccccn2)cc1)NC(=O)[C@@H](NC(=O)OC)C(C)(C)C)C(C)(C)C [ATAZANAVIR],200 nM,1400 nM,300 nM,40 nM,1300 nM,200 nM,400 nM,200 nM,1800 nM,40 nM,200 nM,30 nM,300 nM,400 nM,1800 nM,1900 nM,15000 nM,100 nM,300 nM,60 nM,IC90 [2]: 2100 nM; IC90 [11]: 300 nM; IC50 [12]: 400 nM; IC90 [12]: 3000 nM; IC50 [13]: 7 nM; IC90 [13]: 30 nM; IC50 [14]: 70 nM; IC90 [14]: 200 nM; IC50 [15]: 100 nM; IC90 [15]: 500 nM; IC50 [16]: 30 nM; IC90 [16]: 100 nM; IC50 [17]: 40 nM; IC90 [17]: 300 nM; IC50 [18]: 2200 nM; IC90 [18]: 17000 nM
Cc1c(O)cccc1C(=O)N[C@@H](CSc1ccccc1)[C@H](O)CN1C[C@H]2CCCC[C@H]2C[C@H]1C(=O)NC(C)(C)C [NELFINAVIR],> 17600 nM,> 17600 nM,14000 nM,> 17600 nM,> 17600 nM,60 nM,200 nM,1200 nM,15000 nM,200 nM,400 nM,40 nM,800 nM,3800 nM,53000 nM,9000 nM,24000 nM,50 nM,400 nM,200 nM,IC90 [2]: 110000 nM; IC90 [11]: 1000 nM; IC50 [12]: 10000 nM; IC90 [12]: 81000 nM; IC50 [13]: 2 nM; IC90 [13]: 100 nM; IC50 [14]: 30 nM; IC90 [14]: 300 nM; IC50 [15]: 40 nM; IC90 [15]: 300 nM; IC50 [16]: 50 nM; IC90 [16]: 900 nM; IC50 [17]: 60 nM; IC90 [17]: 800 nM; IC50 [18]: 14000 nM; IC90 [18]: 107000 nM
CC(C)(C)NC(=O)[C@@H]1C[C@@H]2CCCC[C@@H]2CN1C[C@@H](O)[C@H](Cc1ccccc1)NC(=O)[C@H](CC(N)=O)NC(=O)c1ccc2ccccc2n1 [SAQUINAVIR],6700 nM,52000 nM,> 12500 nM,6400 nM,51000 nM,7 nM,20 nM,90 nM,700 nM,5 nM,20 nM,60 nM,300 nM,> 12500 nM,> 12500 nM,7300 nM,31000 nM,2 nM,20 nM,14000 nM,IC90 [2]: > 12500 nM; IC90 [11]: 82000 nM; IC50 [12]: 22000 nM; IC90 [12]: 180000 nM; IC50 [13]: 10 nM; IC90 [13]: 40 nM; IC50 [14]: < 6 nM; IC90 [14]: < 6 nM; IC50 [15]: 30 nM; IC90 [15]: 300 nM; IC50 [16]: 10 nM; IC90 [16]: 90 nM; IC50 [17]: 5 nM; IC90 [17]: 50 nM; IC50 [18]: 8200 nM; IC90 [18]: 65000 nM
